Data on one compound can be found in ChEMBL document CHEMBL1146217, “Growth inhibition of Mycobacterium bovis, Mycobacterium tuberculosis and Mycobacterium avium in vitro: effect of 1-beta-D-2'-arabinofuranosyl and 1-(2'-deoxy-2'-fluoro-beta-D-2'-ribofuranosyl) pyrimidine nucleoside analogs” (J Med Chem, 2007).

The subject of the test is Mycobacterium tuberculosis. Kind of test: Antimycobacterial activity against drug-resistant Mycobacterium tuberculosis H37Rv at 2mg/mL by BACTEC assay. Type of test: functional, organism-based. The gist of the method: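 Radiometric BACTEC 12B (7H12) vials with a growing inoculum of 2.5-5.0 × 10⁵ CFU/vial, two-fold compound dilutions, 37 °C. Growth index read daily in a BACTEC 460 until 1:100 inoculum controls reached GI 30. Percent inhibition = (GI test/GI control) × 100.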

Active and inactive are the calls of the source. No cut-off for these calls is given here.

For the compound `CO[C@H]1/C=C/O[C@@]2(C)Oc3c(C)c(O)c4c(O)c(c(/C=N/N5CCN(C)CC5)c(O)c4c3C2=O)NC(=O)/C(C)=C\C=C\[C@H](C)[C@H](O)[C@@H](C)[C@@H](O)[C@@H](C)[C@H](OC(C)=O)[C@@H]1C` [RIFAMPIN], the outcome was inactive.
